Experimental data taken from ChEMBL document CHEMBL4138262, “Antineoplastic Agents. 606. The Betulastatins” (2018).
Converted amounts (≈) assume the structure as drawn.

Key:
Assay type in all cases: functional
BXPC-3 = test: Growth inhibition of human BxPC3 cells after 48 hrs by SRB assay; conditions: BXPC-3, 48 h
Outline: (§1)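 Cells in RPMI1640 with 5% fetal bovine serum were seeded in 96-well plates and incubated 24 h before serial dilutions of compound were added. After 48 h, plates were TCA-fixed, stained with sulforhodamine B and read on a microplate reader. Five serial dilutions were tested, with optical density in duplicate per end point. GI50 was calculated from optical density as the concentration halving net protein increase.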

MCF7 = test: Growth inhibition of human MCF7 cells after 48 hrs by SRB assay; conditions: MCF7, 48 h; outline: as §1
SF-268 = test: Growth inhibition of human SF268 cells after 48 hrs by SRB assay; conditions: SF-268, 48 h; outline: as §1
NCI-H460 = test: Growth inhibition of human NCI-H460 cells after 48 hrs by SRB assay; conditions: NCI-H460, 48 h; outline: as §1
KM-20L2 = test: Growth inhibition of human KM20L2 cells after 48 hrs by SRB assay; conditions: KM-20L2, 48 h; outline: as §1
DU-145 = test: Growth inhibition of human DU145 cells after 48 hrs by SRB assay; conditions: DU-145, 48 h; outline: as §1

Row | Compound | GI50 (BXPC-3) | GI50 (MCF7) | GI50 (SF-268) | GI50 (NCI-H460) | GI50 (KM-20L2) | GI50 (DU-145)
1 | C=C(CNC(=O)[C@H](C)[C@@H](OC)[C@@H]1CCCN1C(=O)C[C@@H](OC)[C@H]([C@@H](C)CC)N(C)C(=O)[C@@H](NC(=O)[C@H](C(C)C)N(C)C)C(C)C)[C@@H]1CC[C@]2(COC(C)=O)CC[C@]3(C)[C@H](CC[C@@H]4[C@@]5(C)CC[C@H](OC(C)=O)C(C)(C)[C@@H]5CC[C@]43C)[C@@H]12 | 8 µg/mL (≈ 7.13 µM) | 6.3 µg/mL (≈ 5.61 µM) | 4 µg/mL (≈ 3.56 µM) | > 10 µg/mL | 4 µg/mL (≈ 3.56 µM) | 3 µg/mL (≈ 2.67 µM)
2 | C=C(CNC(=O)[C@H](C)[C@@H](OC)[C@@H]1CCCN1C(=O)OC(C)(C)C)[C@@H]1CC[C@]2(CO)CC[C@]3(C)[C@H](CC[C@@H]4[C@@]5(C)CC[C@H](O)C(C)(C)[C@@H]5CC[C@]43C)[C@@H]12 | > 10 µg/mL | 9 µg/mL (≈ 12.4 µM) | > 10 µg/mL | > 10 µg/mL | > 10 µg/mL | > 10 µg/mL
3 | C=C(C)[C@@H]1CC[C@]2(CO)CC[C@]3(C)[C@H](CC[C@@H]4[C@@]5(C)CC[C@H](O)C(C)(C)[C@@H]5CC[C@]43C)[C@@H]12 [BETULIN] | 9.3 µg/mL (≈ 21 µM) | > 10 µg/mL | > 10 µg/mL | 7.4 µg/mL (≈ 16.7 µM) | > 10 µg/mL | > 10 µg/mL
4 | C=C(C)[C@@H]1CC[C@]2(CNC(=O)[C@H](C)[C@@H](OC)[C@@H]3CCCN3C(=O)C[C@@H](OC)[C@H]([C@@H](C)CC)N(C)C(=O)[C@@H](NC(=O)[C@H](C(C)C)N(C)C)C(C)C)CC[C@]3(C)[C@H](CC[C@@H]4[C@@]5(C)CC[C@H](O)C(C)(C)[C@@H]5CC[C@]43C)[C@@H]12 | 0.6 µg/mL (≈ 0.587 µM) | 0.4 µg/mL (≈ 0.391 µM) | 0.3 µg/mL (≈ 0.293 µM) | > 1 µg/mL | 0.31 µg/mL (≈ 0.303 µM) | 0.4 µg/mL (≈ 0.391 µM)
5 | C=C(C)[C@@H]1CC[C@]2(CN)CC[C@]3(C)[C@H](CC[C@@H]4[C@@]5(C)CC[C@H](OC(C)=O)C(C)(C)[C@@H]5CC[C@]43C)[C@@H]12 | 1.9 µg/mL (≈ 3.93 µM) | 1.8 µg/mL (≈ 3.72 µM) | 1.8 µg/mL (≈ 3.72 µM) | 1.9 µg/mL (≈ 3.93 µM) | 1.9 µg/mL (≈ 3.93 µM) | 1.8 µg/mL (≈ 3.72 µM)
6 | C=C(C)[C@@H]1CC[C@]2(COC(C)=O)CC[C@]3(C)[C@H](CC[C@@H]4[C@@]5(C)CC[C@@H](N)C(C)(C)[C@@H]5CC[C@]43C)[C@@H]12 | > 10 µg/mL | 2.1 µg/mL (≈ 4.34 µM) | 1.2 µg/mL (≈ 2.48 µM) | 6 µg/mL (≈ 12.4 µM) | 3 µg/mL (≈ 6.2 µM) | 1.3 µg/mL (≈ 2.69 µM)
7 | C=C(C)[C@@H]1CC[C@]2(COC(C)=O)CC[C@]3(C)[C@H](CC[C@@H]4[C@@]5(C)CC[C@H](NC(=O)[C@H](C)[C@@H](OC)[C@@H]6CCCN6C(=O)C[C@@H](OC)[C@H]([C@@H](C)CC)N(C)C(=O)[C@@H](NC(=O)[C@H](C(C)C)N(C)C)C(C)C)C(C)(C)[C@@H]5CC[C@]43C)[C@@H]12 | 10 µg/mL (≈ 9.39 µM) | 4.1 µg/mL (≈ 3.85 µM) | 3.8 µg/mL (≈ 3.57 µM) | > 10 µg/mL | 7 µg/mL (≈ 6.58 µM) | 2.5 µg/mL (≈ 2.35 µM)
8 | C=C(CNC(=O)[C@H](C)[C@@H](OC)[C@@H]1CCCN1C(=O)C[C@@H](OC)[C@H]([C@@H](C)CC)N(C)C(=O)[C@@H](NC(=O)[C@H](C(C)C)N(C)C)C(C)C)[C@@H]1CC[C@]2(CO)CC[C@]3(C)[C@H](CC[C@@H]4[C@@]5(C)CC[C@H](O)C(C)(C)[C@@H]5CC[C@]43C)[C@@H]12 | 0.4 µg/mL (≈ 0.385 µM) | 0.08 µg/mL (≈ 0.077 µM) | 0.04 µg/mL (≈ 0.0385 µM) | 0.5 µg/mL (≈ 0.481 µM) | 0.09 µg/mL (≈ 0.0867 µM) | 0.04 µg/mL (≈ 0.0385 µM)
9 | C=C(C)[C@@H]1CC[C@]2(CNC(=O)[C@H](C)[C@@H](OC)[C@@H]3CCCN3C(=O)C[C@@H](OC)[C@H]([C@@H](C)CC)N(C)C(=O)[C@@H](NC(=O)[C@H](C(C)C)N(C)C)C(C)C)CC[C@]3(C)[C@H](CC[C@@H]4[C@@]5(C)CC[C@H](OC(C)=O)C(C)(C)[C@@H]5CC[C@]43C)[C@@H]12 | 4.1 µg/mL (≈ 3.85 µM) | 3.6 µg/mL (≈ 3.38 µM) | 2.6 µg/mL (≈ 2.44 µM) | 4.2 µg/mL (≈ 3.95 µM) | 2.4 µg/mL (≈ 2.25 µM) | 3.7 µg/mL (≈ 3.48 µM)
10 | C=C(C)[C@@H]1CC[C@]2(COC(C)=O)CC[C@]3(C)[C@H](CC[C@@H]4[C@@]5(C)CC/C(=N/O)C(C)(C)[C@@H]5CC[C@]43C)[C@@H]12 | 10.4 µg/mL (≈ 20.9 µM) | 5.9 µg/mL (≈ 11.9 µM) | > 10 µg/mL | > 10 µg/mL | 14.1 µg/mL (≈ 28.3 µM) | > 10 µg/mL
11 | CC[C@H](C)[C@@H]([C@@H](CC(=O)N1CCC[C@H]1[C@H](OC)[C@@H](C)C(=O)NCCN1C(=O)[C@]23CCC(C)(C)C1[C@@H]2[C@H]1CC[C@@H]2[C@@]4(C)CC[C@H](O)C(C)(C)[C@@H]4CC[C@@]2(C)[C@]1(C)CC3)OC)N(C)C(=O)[C@@H](NC(=O)[C@H](C(C)C)N(C)C)C(C)C | 0.31 µg/mL (≈ 0.287 µM) | 0.21 µg/mL (≈ 0.195 µM) | 0.09 µg/mL (≈ 0.0834 µM) | 0.6 µg/mL (≈ 0.556 µM) | 0.22 µg/mL (≈ 0.204 µM) | 0.06 µg/mL (≈ 0.0556 µM)
